A selection: hits, their analogues and other compounds. The true share with any hit is near 2.6%.
SENP8 block-1: human SENP8 protease inhibitors, primary screen, biochemical, fluorescence, Nedd8 protein substrate, uHTS; inhibition, % at 20 µM; recombinant SENP8; AID 602440, 2012; 360,000 tested, 0.64% active; Sentrin-specific protease 8 (Homo sapiens), Q96LD8; in the data active = inhibition mostly above about 40%, no sharp cut-off; inactive = mostly below about 27%
Platelet DG rel: inhibitors of platelet dense granule secretion, primary screen, cell-based, MLPCN, human platelets. human platelet-rich plasma, SFLLRN dense granule ATP release, luminescence. inhibition, %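 (compounds screened at 7.5 µM in platelet-rich plasma)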. 300,000 tested, 0.22% active. AID 1663, 2009;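 active = mean replicate score, as percent of positive control, at or above 50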
SENP7 block: SENP7 protease inhibitors, primary screen, biochemical, luminescence, uHTS; Sentrin-specific protease 7 (Homo sapiens), Q9BQF6; recombinant SENP7, Z-RLRGG-aminoluciferin luminescence, 40 min; inhibition, % at 5 µM; 330,000 tested, 1.5% active;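 active = inhibition above about 50% at the single test dose, limit read from the data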;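 also: plate controls were DMSO with enzyme for no effect and no enzyme buffer wells for full effect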
Target sequence (Q9BQF6 706-1050 limits assumed): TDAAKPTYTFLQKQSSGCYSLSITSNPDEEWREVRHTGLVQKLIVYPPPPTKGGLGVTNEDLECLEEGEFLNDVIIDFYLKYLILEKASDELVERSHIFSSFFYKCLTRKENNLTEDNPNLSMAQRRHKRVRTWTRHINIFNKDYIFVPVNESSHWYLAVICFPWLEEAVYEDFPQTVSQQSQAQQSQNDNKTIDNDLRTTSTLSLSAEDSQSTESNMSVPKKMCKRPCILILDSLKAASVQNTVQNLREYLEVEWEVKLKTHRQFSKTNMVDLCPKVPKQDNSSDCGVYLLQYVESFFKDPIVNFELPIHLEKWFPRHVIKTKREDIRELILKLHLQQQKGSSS
SENP8 block-2: SENP8 protease inhibitors, primary screen, biochemical, luminescence. Sentrin-specific protease 8 (Homo sapiens), Q96LD8. purified SENP8, Z-RLRGG-aminoluciferin cleavage. inhibition, % at 10 µM. 330,000 tested, 1.2% active; in the data active = inhibition above about 50%
SENP1 FRET inh: human SENP1 catalytic domain inhibitors, primary screen, biochemical, FRET, uHTS; Sentrin-specific protease 1 (Homo sapiens), Q9P0U3; recombinant SENP1 catalytic domain, CyPet-SUMO1-YPet FRET cleavage; inhibition, % at 10 µM; 360,000 tested, 0.21% active;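 active = inhibition at least 30% at 10 µM, raw YFP signal under a set limit, fluorescence ratio 0.5 to 1.5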;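 also: 0% = enzyme with DMSO and 100% = no enzyme wells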
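Assay system: hSENP1 catalytic domain, recombinant. Amount: SENP1 enzyme, 20 pM final. Schedule: 50 min reaction, RT, dark. Technique: FRET, CFP and YFP emission. Control set: no-enzyme wells low, DMSO-plus-enzyme wells high control.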
SENP6 inh: SENP6 protease inhibitors, primary screen, biochemical, luminescence, uHTS; AID 2599, 2010; Recombinant SENP6 catalytic domain, aminoluciferin luminescence; 330,000 tested, 1.8% active; Sentrin-specific protease 6 (Homo sapiens), Q9GZR1; inhibition, % at 10 µM;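 active = inhibition above about 50% at the single tested dose, limit read from the data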;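 also: plate controls were DMSO wells with enzyme for no effect and DMSO wells lacking enzyme for full effect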
SENP8 conf-1: SENP8 protease inhibitors, retest, confirmation, biochemical, luminescence, single concentration. Recombinant SENP8, Z-RLRGG-aminoluciferin luminescence, 60 min. 6,200 tested, 40% active. inhibition, % at 12.5 µM. shares compounds with SENP7 block. AID 488912, 2010;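 active = mean inhibition across replicates above about 50%, limit read from the data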
SENP6 conf: SENP6 protease inhibitors, confirmation, biochemical, luminescence, single concentration; recombinant SENP6, Z-RLRGG-aminoluciferin luminescence; 6,200 tested, 58% active; inhibition, % at 12.5 µM; shares compounds with SENP7 block
SENP7 confirm: SENP7 protease inhibitors, retest, confirmation, biochemical, luminescence, single concentration; shares compounds with SENP7 block; recombinant SENP7, Z-RLRGG-aminoluciferin luminescence, 40 min; 6,200 tested, 69% active; inhibition, % at 12.5 µM
Casp3 select: caspase-3 protease inhibitors, confirmation, selectivity assay for SENP inhibitor project, biochemical, single concentration; shares compounds with SENP7 block; purified caspase-3, Z-DEVD-aminoluciferin luminescence, 60 min; 6,200 tested, 60% active; AID 488918, 2010; inhibition, % at 12.5 µM;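 active = mean inhibition above about 50%, limit read from the data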;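 also: plate controls were enzyme with DMSO for no effect and wells without caspase-3 for full effect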
Target sequence (P42574 28-227 limits assumed): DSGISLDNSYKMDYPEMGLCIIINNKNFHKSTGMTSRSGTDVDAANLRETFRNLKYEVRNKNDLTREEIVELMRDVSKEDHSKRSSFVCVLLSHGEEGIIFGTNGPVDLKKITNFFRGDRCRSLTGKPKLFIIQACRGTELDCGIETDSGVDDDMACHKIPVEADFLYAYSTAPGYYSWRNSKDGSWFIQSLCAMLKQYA
Luc interf: interferes with luciferase luminescence in SENP counter-screen. shares compounds with SENP7 block. Pre-incubated SENP8/Z-RLRGG-aminoluciferin, luciferase luminescence interference. inhibition, % at 12.5 µM. 6,200 tested, 39% active;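 active = mean inhibition above about 50% when retested at one dose, limit read from the data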;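 also: plate controls were DMSO wells with completed reaction for no effect and substrate without enzyme for full effect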
SENP8 conf-2: human SENP8 protease inhibitors, confirmation, biochemical, Nedd8 protein substrate, single concentration; shares compounds with SENP8 block-1; purified SENP8, Nedd8-AMC/pro-Nedd8 cleavage fluorescence, 30 min; inhibition, % at 25 µM; 1,400 tested, 15% active; in the data active = inhibition mostly above about 39%, no sharp cut-off; inactive = mostly below about 34%
Active calls of the source: *; ? = inconclusive; nt = no result given.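 The calls were made as follows, unless noted: active = mean inhibition above about 50% in the one-dose retest (limit read from the data); inactive = the rest.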

SMILES | SENP8 block-1 | Platelet DG rel | SENP7 block | SENP8 block-2 | SENP1 FRET inh | SENP6 inh | SENP8 conf-1 | SENP6 conf | SENP7 confirm | Casp3 select | Luc interf | others
COc1ccc(OC)c(NC(=O)Nc2ccc3c(c2)CCC3)c1 | 10 | 3 | 14 | 6 | 1 | 17 | nt | nt | nt | nt | nt
CN=C1S/C(=C\c2cccc(Cl)c2Cl)C(=O)N1C | nt | 6 | 49 | 67* | nt | 77* | -10 | 41 | 38 | 17 | 11
c1ccc(-c2noc(-c3cccc4ccccc34)n2)cc1 | -396 | 9 | 49 | 11 | 0 | 31 | nt | nt | nt | nt | nt
[O-]/C(=C(\C(=S)NCc1ccco1)[n+]1ccccc1)c1ccccc1Br | 42* | 7 | 10 | 2 | 1 | 7 | nt | nt | nt | nt | nt | SENP8 conf-2=33
CC(NC(=O)COC(=O)c1ccc([N+](=O)[O-])s1)c1ccccc1 (stereo not given) | 41* | -3 | 41 | 62* | 0 | 76* | 23 | 46 | 3 | -9 | -7 | SENP8 conf-2=81*
C/C(=C\C(=O)c1ccc(C)o1)Nc1ccc2c(c1)OCO2 | 47* | 1 | -2 | -13 | -15 | -9 | nt | nt | nt | nt | nt | SENP8 conf-2=38
C/C=C/c1ccc(OCCCCn2cncn2)c(OC)c1 | 2 | nt | -1 | 7 | 2 | -6 | nt | nt | nt | nt | nt
COc1ccc2nc(Nc3nc4cc5c(cc4s3)OCO5)sc2c1 | -307 | 2 | 0 | -11 | -26 | 2 | nt | nt | nt | nt | nt
C=CCNC(=O)C1CC(=O)N(c2ccc(OCC(=O)N3CCCC3)cc2)C1 (stereo not given) | 14 | 4 | 9 | -8 | -5 | -6 | nt | nt | nt | nt | nt
COc1ccc(S(=O)(=O)CCC(=O)N2CCN(c3cccc(Cl)c3)CC2)cc1 | 14 | -1 | -5 | 0 | 2 | 7 | nt | nt | nt | nt | nt
CC(=O)c1sc(NC(=O)c2ccc(C)c(C)c2)nc1C | -11 | 2 | 33 | -11 | 0 | -14 | nt | nt | nt | nt | nt
CC(=O)c1cccc(NC(=O)c2cc3ccccn3n2)c1 | 9 | -1 | 7 | -1 | 0 | 19 | nt | nt | nt | nt | nt
CCCCNc1ccc(S(=O)(=O)c2cccc([N+](=O)[O-])c2)cc1[N+](=O)[O-] | 7 | 2 | 3 | 0 | 3 | -1 | nt | nt | nt | nt | nt
C=CCn1ccc(=NC=C(C#N)C#N)c2ccccc21 | 45* | -16 | 7 | 1 | -38 | 4 | nt | nt | nt | nt | nt | SENP8 conf-2=21
O=C(COC(=O)c1ccc([N+](=O)[O-])s1)NCCc1ccccc1 | 51* | nt | 26 | 68* | 2 | 62* | 84* | 86* | 42 | 14 | 0 | SENP8 conf-2=80*
Cc1ccc(Cn2c(SC(C)C(N)=O)nc3ccccc3c2=O)cc1 (stereo not given) | 4 | 13 | 4 | 3 | 3 | 4 | nt | nt | nt | nt | nt
Cc1ccc(C(=O)N2CCN(c3ccc([N+](=O)[O-])c(NCc4ccco4)c3)CC2)cc1 | 48* | ? | 6 | -5 | 4 | -10 | nt | nt | nt | nt | nt | SENP8 conf-2=14
O=[N+]([O-])c1cnccc1Nc1ccccc1 | 19 | -5 | 7 | 4 | 5 | -4 | nt | nt | nt | nt | nt
Cc1ccc(NS(=O)(=O)c2ccc3c(c2)OCCCO3)cc1S(=O)(=O)N1CCOCC1 | 4 | nt | -4 | 0 | 0 | -17 | nt | nt | nt | nt | nt
Cc1ccccc1NC(=O)c1cc2ccccn2n1 | 0 | 9 | 67* | 62* | -1 | -5 | 72* | 70* | 89* | 87* | 74*
COc1ccc(-c2cc(=O)n(-c3ccc([N+](=O)[O-])cc3)[nH]2)cc1 | 87* | -2 | 48 | 79* | 7 | 92* | 11 | 29 | 41 | -3 | 8 | SENP8 conf-2=24
Nc1cc2nn(-c3ccccc3)nc2cc1Cl | -420 | 3 | nt | nt | -129 | nt | nt | nt | nt | nt | nt
Cc1ccc2sc(NNC(=O)c3cc(=O)c4ccccc4o3)nc2c1C | 66* | -6 | 19 | 94* | 26 | 96* | nt | nt | nt | nt | nt | SENP8 conf-2=25
CN[C@H](CC(=O)O)C(=O)O | 5 | -1 | -8 | 1 | 1 | -14 | nt | nt | nt | nt | nt
CC(=O)N1N=C(c2ccccc2)OC1c1ccc([N+](=O)[O-])s1 (stereo not given) | 61* | -1 | 33 | 33 | 0 | 66* | 15 | 24 | 0 | -1 | -1 | SENP8 conf-2=39*
N#Cc1ccc(Oc2ccc(-c3nc4ccccc4nc3-c3ccccc3)cc2)cc1C#N | -187 | -3 | -3 | -14 | 2 | -24 | nt | nt | nt | nt | nt
CN(C)c1ccc(N/C=C/C(=O)c2ccco2)cc1 | 45* | 68* | 96* | 90* | 71* | 96* | 1 | 94* | 101* | 95* | 31 | SENP8 conf-2=13
Cc1nn(-c2ccccc2)c(Cl)c1/C=N/NC(=O)OC(C)(C)C | 1 | -1 | -12 | -9 | 3 | -15 | nt | nt | nt | nt | nt
COC(=O)c1cc(C(=O)OC)[nH]n1 | 4 | -2 | -3 | 1 | 1 | 10 | nt | nt | nt | nt | nt

Compound activity deposited in PubChem by several laboratories.
